A selection: hits, their analogues and other compounds. The true share with any hit is near 1%.
TLR9-MyD88 block: blocks human TLR9 binding to MyD88; inhibition, % at 4.98 µM; Q9NR96+Q99836; CHO BLA complementation TLR9-MyD88, CCF4 FRET ratio; 340,000 compounds, 0.21% hits;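 active = inhibition above the mean over all tested compounds plus 3 SD, cut at about 21% in these data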;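 also: 0% = DMSO only wells and 100% = clavulanate BLA inhibitor control wells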
Target sequence (Q99836 whole entry, looked up): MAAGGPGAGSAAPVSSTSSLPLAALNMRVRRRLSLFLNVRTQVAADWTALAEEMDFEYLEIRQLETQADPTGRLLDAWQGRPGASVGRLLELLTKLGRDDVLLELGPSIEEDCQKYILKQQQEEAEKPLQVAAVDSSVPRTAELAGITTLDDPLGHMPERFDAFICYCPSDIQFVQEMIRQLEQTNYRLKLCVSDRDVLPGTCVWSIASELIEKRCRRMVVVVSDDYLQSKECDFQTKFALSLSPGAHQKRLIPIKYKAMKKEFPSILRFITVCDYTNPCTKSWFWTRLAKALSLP
Target sequence (Q9NR96 whole entry, looked up): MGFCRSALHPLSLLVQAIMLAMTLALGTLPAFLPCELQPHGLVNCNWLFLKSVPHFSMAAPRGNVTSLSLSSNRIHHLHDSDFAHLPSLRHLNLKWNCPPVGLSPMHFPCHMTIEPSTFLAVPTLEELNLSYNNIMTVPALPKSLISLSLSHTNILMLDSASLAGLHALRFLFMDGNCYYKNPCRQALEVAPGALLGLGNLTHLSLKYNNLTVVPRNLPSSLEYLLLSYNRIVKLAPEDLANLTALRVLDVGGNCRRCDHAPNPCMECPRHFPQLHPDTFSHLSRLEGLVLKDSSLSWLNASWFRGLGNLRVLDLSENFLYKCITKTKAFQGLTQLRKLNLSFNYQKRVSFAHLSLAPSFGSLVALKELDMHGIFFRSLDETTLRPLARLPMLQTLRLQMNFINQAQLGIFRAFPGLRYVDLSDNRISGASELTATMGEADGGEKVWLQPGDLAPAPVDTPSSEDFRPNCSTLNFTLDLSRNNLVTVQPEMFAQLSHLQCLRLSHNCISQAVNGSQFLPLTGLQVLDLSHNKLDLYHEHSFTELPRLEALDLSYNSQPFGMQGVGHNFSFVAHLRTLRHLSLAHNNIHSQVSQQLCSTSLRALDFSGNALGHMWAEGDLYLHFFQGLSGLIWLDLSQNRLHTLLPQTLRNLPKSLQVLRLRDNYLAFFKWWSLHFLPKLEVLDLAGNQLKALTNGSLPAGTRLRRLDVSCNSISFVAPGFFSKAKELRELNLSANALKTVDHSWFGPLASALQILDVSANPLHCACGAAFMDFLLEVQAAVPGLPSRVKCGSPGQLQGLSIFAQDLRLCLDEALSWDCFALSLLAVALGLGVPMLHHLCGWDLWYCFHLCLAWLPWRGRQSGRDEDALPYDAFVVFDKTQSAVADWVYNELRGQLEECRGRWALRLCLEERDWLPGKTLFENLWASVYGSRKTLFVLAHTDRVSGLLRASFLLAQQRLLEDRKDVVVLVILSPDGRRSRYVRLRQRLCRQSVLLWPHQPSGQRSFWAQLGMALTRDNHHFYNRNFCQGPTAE
TLR4-MyD88 BLA: TLR4-MyD88 interaction inhibition in cells | 200,000 compounds, 0.18% hits | inhibition, % at 8.4 µM | O00206+Q99836 | HeLa CL3-4 TLR4/MyD88 BLA complementation, FRET ratio | AID 861; in the data active = inhibition above about 25%;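 also: 0% = vehicle and 100% = reference inhibitor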
NOD2 RIPK2 PPI: blocks binding of human NOD2 to RIPK2 | AID 624267 | CHO BLA complementation NOD2-RIPK2, CCF4 ratio | O43353 | inhibition, % at 4.98 µM | 360,000 compounds, 0.38% hits; in the data active = inhibition above about 21%;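 also: 0% = vehicle only and 100% = reference blocker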
bCat nuc transl: modulators of beta-catenin nuclear translocation; HeLa beta-catenin nuclear translocation, immunofluorescence imaging; 190,000 compounds, 0.3% hits; nuclear translocation activity, % at 5 µM;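 active = nuclear translocation activity above 50% at 5 µM, with a well cell count of 50 or more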;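 also: per-cell ratio of nuclear to cytoplasmic median beta-catenin stain intensity; plate controls were DMSO negative control for no effect and GSK-3 inhibitor IX positive control for full effect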
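Test system: human HeLa cells, endogenous beta-catenin. Times: 24 h compound exposure, 37°C. Measured by: beta-catenin immunofluorescence imaging with DAPI.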
MT stabilizer: microtubule stabilizers in HeLa cells. % tubulin-high responders, % at 10 µM. 200,000 compounds, 0.83% hits. HeLa tubulin immunostaining HCS, 24 h; share of cells brighter than vehicle mean+2SD. AID 2205;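 active = plate Z-score above 3 for both tubulin-high and condensed-nucleus cell shares, with cell loss under 80%, at 10 µM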;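 also: anti alpha tubulin signal scored within the nucleus-defined area of each cell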
Hsp70 activator: Hsp70 transcriptional activation, primary screen; HeLa Hsp70 promoter luciferase reporter, luminescence; scaled: vehicle 0, proteasome-inhibitor control 100%; activation, % at 10 µM; AID 1203; 200,000 compounds, 0.04% hits;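 active = activation above the mean across all tested compounds plus 3 SD, cutoff set per campaign, cut at about 5.5% in these data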;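 also: 100% = MG132 at 30 µM as the positive control and 0% = DMSO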
NOD2 RIPK2 conf: confirmation of human NOD2-RIPK2 interaction inhibitors. shares compounds with NOD2 RIPK2 PPI. CHO cells, NOD2-RIPK2 BLA complementation, CCF4 FRET. inhibition, % at 4.98 µM. 1,200 compounds, 70% hits. AID 624370;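 active = mean inhibition across replicates above a set limit taken from the earlier primary screen, cut at about 21% in these data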;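 also: 0% = DMSO-only wells and the high end = clavulanate BLA-blocked wells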
NOD2 BLA counter: NOD2-RIPK2 counterscreen BLA reporter activity | CHO BLA reporter, CCF4 FRET ratio | inhibition, % at 4.98 µM | 1,200 compounds, 57% hits | shares compounds with NOD2 RIPK2 PPI;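 active = mean inhibition above the low-control mean inhibition plus three low-control SD, cut at about 11% in these data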;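 also: 0% = DMSO only wells and 100% = clavulanate high control wells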
* = called active by the depositor; · = no result given.

SMILES	TLR9-MyD88 block	TLR4-MyD88 BLA	NOD2 RIPK2 PPI	bCat nuc transl	MT stabilizer	Hsp70 activator	NOD2 RIPK2 conf	NOD2 BLA counter
O=[N+]([O-])c1ccc(N/N=C/c2ccccc2)c(F)c1	17	17	24*	0	6	0	27*	30*
Cc1ccc(S(=O)(=O)N2CCOCC2)cc1C(=O)N1C(=O)c2cccc(N)c2C1=O	-1	-8	10	·	4	0	·	·
O=C(c1ccccc1)N1CCN(S(=O)(=O)c2ccccc2)CC1	-9	·	31*	1	·	·	-7	-3
O=C(/C=C/c1ccccc1)NCCS(=O)(=O)N1CCN(c2ccc(F)cc2)CC1	2	·	3	·	·	·	·	·
O=C(Cc1ccccc1)NNS(=O)(=O)c1ccccc1[N+](=O)[O-]	-1	·	-13	·	·	·	·	·
CN1CCN(c2ccc(S(=O)(=O)N3CCCCC3)cc2NC(=O)/C=C/c2ccc(Cl)c([N+](=O)[O-])c2)CC1	8	·	22*	·	·	·	30*	-10
Cc1nc2c(=O)n(C)c(=O)n(C)c2nc1Cl	17	21	24*	4	5	0	30*	-8
OCCCC1CCCN(Cc2cn[nH]c2-c2ccc(F)cc2F)C1 (stereo unspecified)	-1	-12	22*	1	4	0	2	-4
COc1ccc(C2=CC(=O)N(Nc3ccccc3)C2=O)cc1	·	5	42*	1	3	0	55*	0
COc1ccc(C(C)=O)cc1CSc1nc2ccccc2c(=O)n1-c1ccccc1C	-3	11	24*	-1	6	0	-2	-2
CC1CCCCN1C(=O)CN1CCN(S(=O)(=O)c2ccc(Br)cc2Cl)CC1 (stereo unspecified)	-6	·	8	·	·	·	·	·
Cc1cc(NC(=O)CCN2C(=O)/C(=C/c3ccccc3Cl)SC2=S)no1	0	-13	34*	0	3	0	-10	-2
Cn1c(=O)c2cc(NC(=O)NCc3ccc(F)cc3)ccc2n1C	·	·	-9	·	·	·	·	·
COc1cc(/C=N/Nc2nc(C)cc(C)n2)ccc1O	-2	·	1	·	·	·	·	·
O=C(COC(=O)c1ccccc1NCCO)Nc1cc(C(F)(F)F)ccc1N1CCOCC1	-2	·	-9	·	·	·	·	·
CCc1cc(SC#N)cc(C)c1N	9	2	0	-3	3	0	·	·
CSc1ccc(/C=N/NC(=O)c2cc(O)cc(O)c2)cc1	-3	-10	-9	-1	2	0	·	·
COc1cccc(N2CCN(S(=O)(=O)c3c(C)[nH]c(C)c3C(=O)N3CCCC3)CC2)c1	-5	·	23*	·	·	·	1	-3
CCOC(=O)c1c(C)c(C(=O)Nc2ccc3c(c2)OCCO3)c(C)n1C	2	-10	-4	1	4	0	·	·
COc1ccc(NS(=O)(=O)c2ccc3ccccc3c2)c2ncccc12	13	·	29*	·	·	·	30*	17*
Cn1c(SCC(=O)NC2CC2)nnc1-c1cccs1	3	·	-3	·	·	·	·	·
CC(C)(C)NC(=O)C(c1ccc(C#N)cc1)n1c(=O)c(-c2cc3ccccc3[nH]2)nc2ccccc21 (stereo unspecified)	·	·	54*	·	·	·	51*	70*
Cc1cccc(N2CCN(C(=O)N3CCCCC3)CC2)c1C	0	0	-2	2	3	0	·	·
O=C1C=CC2C3C(=O)N(c4ccccc4)C(=O)C3C1N2Cc1ccccc1 (stereo unspecified)	8	·	68*	·	·	·	75*	-1
CC(C)NC(=O)c1cc(-c2ccc(F)cc2OC(C)C)n[nH]1	·	·	-6	·	·	·	·	·
SMILES	TLR9-MyD88 block	TLR4-MyD88 BLA	NOD2 RIPK2 PPI	bCat nuc transl	MT stabilizer	Hsp70 activator	NOD2 RIPK2 conf	NOD2 BLA counter
O=[N+]([O-])c1ccc(N/N=C/c2ccccc2O)cc1	8	·	27*	·	·	·	38*	35*
O=C(Cn1ncc(Cl)c(Cl)c1=O)N1CCN(S(=O)(=O)c2ccc3ccccc3c2)CC1	11	19	50*	1	8	1	68*	15*
Cc1onc(-c2ccccc2)c1C(=O)Nc1ccccc1N1CCOCC1	1	-2	7	-1	2	0	·	·
Cc1ccc(CN2CCC(C(=O)c3ccc(F)cc3)CC2)cc1	-3	·	-3	·	·	·	·	·
O=[N+]([O-])c1ccc(NN=Cc2ccc(O)cc2O)nc1	5	·	22*	·	·	·	8	15*
C=C1C(=O)C23CCC4C(C)(C(=O)OC)CCCC4(C)C2CCC1(O)C3 (stereo unspecified)	3	·	79*	·	·	·	88*	21*
CCc1cc(SC#N)cc(C)c1NC(=O)CCl	7	-12	24*	1	6	0	25*	-5
COc1cccc(N2CCN(c3ncnc4c3[nH]c3ccc(F)cc34)CC2C)c1 (stereo unspecified)	3	6	28*	0	26*	0	15	0
CC(C)(C)NC(=O)C(c1ccccc1)n1c(=O)c(-c2cc3ccccc3[nH]2)nc2ccccc21 (stereo unspecified)	·	·	43*	·	·	·	40*	65*
CC(=O)OC[C@]12CC[C@H]3[C@@](C)(CC[C@H]4C(C)(C)CCC[C@]34C)[C@@H]1CC(C1=CC(=O)OC1O)O2 (stereo partly specified)	·	·	46*	·	·	·	49*	21*
COc1ccc2oc(C(=O)OC(C)C(=O)N3C(C)CCCC3C)c(C)c2c1 (stereo unspecified)	1	·	15	·	·	·	·	·
O=C(CSc1ccc([N+](=O)[O-])cc1)Nc1cccc(S(=O)(=O)N2CCOCC2)c1	11	·	41*	·	·	·	0	-1
O=C(NCc1ccccc1)C(C1CC1)n1c(=O)c(-c2cc3ccccc3[nH]2)nc2ccccc21 (stereo unspecified)	·	·	45*	·	·	·	42*	64*
CCOc1ccc(S(=O)(=O)N(CC)CC(=O)NCc2ccccn2)cc1C	-17	·	-1	·	·	·	·	·
O=c1c(O)c(-c2ccccc2)oc2cc(O)ccc12	·	·	25*	·	·	·	32*	29*
Cc1c(N)cc2c(c1N)C(C)(C)CC2(C)C	-13	·	-1	·	·	·	·	·
CC(=O)Nc1ccc(C(=O)OCC(=O)c2cccc([N+](=O)[O-])c2)cc1	16	-3	-4	0	4	0	·	·

Bioassay records from PubChem.
